Test results reported in ChEMBL document CHEMBL1153083, “Antiprotozoal, anticancer and antimicrobial activities of dihydroartemisinin acetal dimers and monomers” (Bioorg Med Chem, 2009).
The source made the active and inactive calls. No cut-off for these calls is given here.

Key:
[1] = tested on: Plasmodium falciparum; test: Antiplasmodial activity against Plasmodium falciparum D6 infected in RBCs by parasitic LDH release assay; type: functional, organism-based
Summary of the method: (§1)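 Infected erythrocytes at 2% parasitemia and 2% hematocrit, in RPMI 1640 with 10% human serum and amikacin 60 μg/mL, were exposed to serial dilutions under N2/O2/CO2 (90:5:5) at 37°C for 72 h. LDH was read with Malstat reagent (30 min), then NBT/PES in the dark (60 min), stopped with 5% acetic acid, at 650 nm. IC50 came from percent growth dose-response curves.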

[2] = Selectivity index, ratio of TC50 for african green monkey (Cercopithecus aethiops) Vero cells to IC50 for Plasmodium falciparum D6; type: toxicity, cell-based
[3] = tested on: Plasmodium falciparum; test: Antiplasmodial activity against Plasmodium falciparum W2 infected in RBCs by parasitic LDH release assay; type: functional, organism-based; summary of the method: as §1
[4] = Selectivity index, ratio of TC50 for african green monkey (Cercopithecus aethiops) Vero cells to IC50 for Plasmodium falciparum W2; type: toxicity, cell-based
[5] = Toxicity against african green monkey Vero cells; type: cell-based; details: chlorocebus sabaeus
Summary of the method: (§2)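 Cells seeded at 25,000 per well and incubated 24 h, then exposed to samples for 48 h. Viable cells were counted by neutral red, with DMSO as vehicle control. IC50 or TC50 values were derived from logarithmic plots of growth inhibition versus concentration.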

[6] = tested on: Leishmania donovani; test: Antileishmanial activity against Leishmania donovani promastigotes after 48 hrs by alamar blue assay; type: functional, organism-based; details: for IC50: read-out: IC50
[7] = tested on: SK-MEL; test: Cytotoxicity against human SK-MEL cells after 48 hrs by neutral red assay; type: functional, cell-based; summary of the method: as §2
[8] = tested on: KB; test: Cytotoxicity against human KB cells after 48 hrs by neutral red assay; type: functional, cell-based; summary of the method: as §2
[9] = tested on: BT-549; test: Cytotoxicity against human BT549 cells after 48 hrs by neutral red assay; type: functional, cell-based; summary of the method: as §2
[10] = tested on: SK-OV-3; test: Cytotoxicity against human SKOV3 cells after 48 hrs by neutral red assay; type: functional, cell-based; summary of the method: as §2
[11] = tested on: Vero; test: (§3) Toxicity against african green monkey Vero cells after 48 hrs by neutral red assay; type: cell-based; details: chlorocebus sabaeus, vero, 48 h; summary of the method: as §2
[12] = Toxicity against pig LLC-PK11 cells after 48 hrs by neutral red assay; type: cell-based, Sus scrofa; details: for TC50: llc-pk11, 48 h; for CC50 at 48 h: LLC-PK11 cells, read-out: TC50; summary of the method: as §2
[13] = tested on: Candida albicans; test: Antifungal activity against Candida albicans ATCC 90028 by modified CLSI/NCCLS method; type: functional, organism-based
[14] = tested on: Cryptococcus neoformans; test: Antifungal activity against Cryptococcus neoformans ATCC 90113 by modified CLSI/NCCLS method; type: functional, organism-based
[15] = tested on: Aspergillus fumigatus; test: Antifungal activity against Aspergillus fumigatus ATCC 90906 by modified CLSI/NCCLS method; type: functional, organism-based
[16] = tested on: Staphylococcus aureus; test: Antibacterial activity against methicillin-resistant Staphylococcus aureus ATCC 43300 by modified CLSI/NCCLS method; type: functional, organism-based
[17] = tested on: Escherichia coli; test: Antibacterial activity against Escherichia coli ATCC 35218 by modified CLSI/NCCLS method; type: functional, organism-based
[18] = tested on: Pseudomonas aeruginosa; test: Antibacterial activity against Pseudomonas aeruginosa ATCC 27853 by modified CLSI/NCCLS method; type: functional, organism-based
[19] = tested on: Mycobacterium intracellulare; test: Antibacterial activity against Mycobacterium intracellular ATCC 23068 by Franzblau method; type: functional, organism-based
[20] = as §3; type: cell-based; details: chlorocebus sabaeus, Vero cells; read-out: TC50; summary of the method: as §2
[21] = tested on: Nakaseomyces glabratus; test: Antifungal activity against Candida glabrata ATCC 90030 by modified CLSI/NCCLS method; type: functional, organism-based
[22] = tested on: Pichia kudriavzevii; test: Antifungal activity against Candida krusei ATCC 6258 by modified CLSI/NCCLS method; type: functional, organism-based
[23] = tested on: Staphylococcus aureus; test: Antibacterial activity against Staphylococcus aureus ATCC 29213 by modified CLSI/NCCLS method; type: functional, organism-based
[24] = Candida albicans, ATCC 90028, read-out: IC50
[25] = Aspergillus fumigatus, ATCC 90906, read-out: IC50
[26] = Escherichia coli, ATCC 35218, read-out: IC50
[27] = Homo sapiens, SK-MEL, 48 h, read-out: IC50
[28] = Homo sapiens, KB, 48 h, read-out: IC50
[29] = Homo sapiens, BT-549, 48 h, read-out: IC50

Row | Compound | IC50 [1] [nM] | selectivity ratio [2] | IC50 [3] [nM] | selectivity ratio [4] | CC50 [5] [nM] | IC90 ([6]; Leishmania donovani, 48 h) [nM] | IC50 ([7]; sk-mel) | IC50 ([8]; kb) | IC50 ([9]; bt-549) | IC50 ([10]; sk-ov-3) | TC50 [11] | TC50 [12] | IC50 [13, 24] [nM] | IC50 [14] [nM] | IC50 [15, 25] [nM] | IC50 [16] | IC50 [17, 26] [nM] | IC50 [18] | IC50 [19] | IC50 ([6]; Leishmania donovani, 48 h) [nM] | further results
1 | C[C@H]1[C@@H](OC[C@@H](O)[C@@H](O)CO[C@H]2O[C@@H]3O[C@@]4(C)CC[C@H]5[C@H](C)CC[C@@H]([C@H]2C)[C@@]35OO4)O[C@@H]2O[C@@]3(C)CC[C@H]4[C@H](C)CC[C@@H]1[C@@]24OO3 (relative stereo) | 6.7 | > 1080 | 5.2 | > 1400 | > 7260 | 22900 | Not Active | Not Active | Not Active | Not Active | Not Active | Not Active | 6110 | 1220 | 30500 | Not Active | 15300 | Not Active | Not Active |  | 
2 | C[C@H]1[C@@H](OC/C=C\CO)O[C@@H]2O[C@@]3(C)CC[C@H]4[C@H](C)CC[C@@H]1[C@@]24OO3 | 6.2 | > 2160 | 7.6 | > 1760 | > 13400 |  | Not Active | Not Active | Not Active | Not Active | Not Active | Not Active |  | 560 |  | Not Active |  | Not Active | Not Active | 42300 | IC90 [6]: inactive; IC50 [13]: Not Active; IC50 [15]: Not Active; IC50 [17]: Not Active
3 | C[C@H]1[C@@H](OCC(=O)CO[C@H]2O[C@@H]3O[C@@]4(C)CC[C@H]5[C@H](C)CC[C@@H]([C@H]2C)[C@@]35OO4)O[C@@H]2O[C@@]3(C)CC[C@H]4[C@H](C)CC[C@@H]1[C@@]24OO3 | 5.3 | 49 | 5.8 | 44 |  | 38500 |  |  |  | Not Active |  |  | 2410 | 880 | 32100 | Not Active |  |  | Not Active | 7400 | IC50 [7, 27]: 560 nM; IC50 [8, 28]: 240 nM; IC50 [9, 29]: 240 nM; CC50 at 48 h [20]: > 8030 nM; CC50 at 48 h [12]: 100 nM; IC50 [21]: Not Active; IC50 ([22]; Pichia kudriavzevii, ATCC 6258, read-out: IC50): 880 nM
4 | COc1cccc2c1C(=O)c1c(O)c3c(c(O)c1C2=O)C[C@@](O)(C(=O)CO)C[C@@H]3O[C@H]1C[C@H](N)[C@H](O)[C@H](C)O1 [DOXORUBICIN] |  |  |  |  |  |  |  |  |  |  | Non-toxic |  |  |  |  |  |  |  |  |  | IC50 [7, 27]: 1730 nM; IC50 [8, 28]: 2040 nM; IC50 [9, 29]: 1960 nM; IC50 ([10]; Homo sapiens, SK-OV-3, 48 h, read-out: IC50): 2040 nM; CC50 at 48 h [12]: 1290 nM
5 | C[C@H]1[C@@H](O[C@@H](CO[C@H]2O[C@@H]3O[C@@]4(C)CC[C@H]5[C@H](C)CC[C@@H]([C@H]2C)[C@@]35OO4)[C@H](O)CO)O[C@@H]2O[C@@]3(C)CC[C@H]4[C@H](C)CC[C@@H]1[C@@]24OO3 | 11.7 | 71 | 14 | 59 |  | 29700 | Not Active | Not Active | Not Active | Not Active | Not Active | Not Active | 920 | 530 | 7640 |  | 7640 | Not Active |  | 6400 | IC50 ([16]; Staphylococcus aureus, ATCC 43300, read-out: IC50): 22900 nM; IC50 ([19]; Mycobacterium intracellulare, ATCC 23068, read-out: IC50): 15300 nM
6 | C[C@H]1[C@@H](OC[C@@H]2O[C@@H]2CO[C@H]2O[C@@H]3O[C@@]4(C)CC[C@H]5[C@H](C)CC[C@@H]([C@H]2C)[C@@]35OO4)O[C@@H]2O[C@@]3(C)CC[C@H]4[C@H](C)CC[C@@H]1[C@@]24OO3 (relative stereo) | 45.5 | > 164 | 47.1 | > 159 | > 7470 | 47100 |  |  |  | Not Active |  |  | > 31400 | 31400 | > 31400 | Not Active |  |  | Not Active | 3900 | IC50 [7, 27]: 220 nM; IC50 [8, 28]: 470 nM; IC50 [9, 29]: 300 nM; CC50 at 48 h [20]: > 1570 nM; CC50 at 48 h [12]: 680 nM; IC50 ([21]; Nakaseomyces glabratus, ATCC 90030, read-out: IC50): > 31400 nM; IC50 [22]: Not Active; IC50 [23]: Not Active; IC50 [17]: Not Active; IC50 ([18]; Pseudomonas aeruginosa, ATCC 27853, read-out: IC50): > 31400 nM
7 | C[C@H]1[C@@H](Oc2cccc(N[C@@H]3[C@H](C)O[C@@H]4O[C@@]5(C)CC[C@H]6[C@H](C)CC[C@@H]3[C@@]46OO5)c2)O[C@@H]2O[C@@]3(C)CC[C@H]4[C@H](C)CC[C@@H]1[C@@]24OO3 | 5.8 | > 1290 | 5.9 | > 1250 | > 7410 | 62300 | Not Active | Not Active | Not Active | Not Active | Not Active | Not Active |  | 160 |  | Not Active | 8570 | Not Active | Not Active | 24900 | IC50 [13]: Not Active; IC50 [15]: Not Active
